Results reported in ChEMBL document CHEMBL1131049, “Antiviral activities of methylated nordihydroguaiaretic acids. 2. Targeting herpes simplex virus replication by the mutation insensitive transcription inhibitor tetra-O-methyl-NDGA” (J Med Chem, 1998).
Several values for one entry are separate records, joined by “and”; a condition that tells them apart may be missing. Equal values may be shown once.

What was measured:
[1] = Ralative safety was expressed as Selective index (TC50/IC50) at HSV-1 passage 8 in vero cells; type: functional
Summary of the method: (§1)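 SI = TC50/IC50 per passage. IC50 comes from serial passage of HSV-1 Sm44 or HSV-2 Sav in Vero cells (100 TCID50, drug added 2 h p.i., CPE read-out, triplicates). TC50 comes from uninfected Vero cells by a tetrazolium viability assay, run three times in triplicate and averaged.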

[2] = Ralative safety was expressed as Selective index (TC50/IC50) at HSV-1 passage 1 in vero cells; type: functional; summary of the method: as §1
Vero [3] = assay: Comparative Potency (IC50s) at HSV-1 passage 8 in vero cells; type: functional, cell-based; details: Chlorocebus sabaeus
Summary of the method: (§2)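 Vero cells infected with 100 TCID50 of HSV-1 (Sm44) or HSV-2 (Sav); compound in DMSO diluted in medium and added 2 h post-infection, triplicates per concentration. Passaging: virus recovered from cultures at the IC50 infected fresh Vero cells, and the IC50 was redetermined each passage.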

Vero [4] = assay: Comparative Potency (IC50s) at HSV-1 passage 6 in vero cells; type: functional, cell-based; details: Chlorocebus sabaeus; summary of the method: as §2
Vero [5] = assay: Comparative Potency (IC50s) at HSV-1 passage 2 in vero cells; type: functional, cell-based; details: Chlorocebus sabaeus; summary of the method: as §2
Vero [6] = assay: Comparative Potency (IC50s) at HSV-2 passage 2 in vero cells; type: functional, cell-based; details: Chlorocebus sabaeus; summary of the method: as §2
[7] = Ralative safety was expressed as Selective index (TC50/IC50) at HSV-1 passage 9 in vero cells; type: functional; summary of the method: as §1
[8] = Ralative safety was expressed as Selective index (TC50/IC50) at HSV-1 passage 4 in vero cells; type: functional; summary of the method: as §1
[9] = Ralative safety was expressed as Selective index (TC50/IC50) at HSV-1 passage 6 in vero cells; type: functional; summary of the method: as §1
Vero [10] = assay: Comparative Potency (IC50s) at HSV-2 passage 1 in vero cells; type: functional, cell-based; details: Chlorocebus sabaeus; summary of the method: as §2
Vero [11] = assay: Comparative Potency (IC50s) at HSV-1 passage 4 in vero cells; type: functional, cell-based; details: Chlorocebus sabaeus; summary of the method: as §2
Vero [12] = assay: Comparative Potency (IC50s) at HSV-2 passage 3 in vero cells; type: functional, cell-based; details: Chlorocebus sabaeus; summary of the method: as §2
[13] = Ralative safety was expressed as Selective index (TC50/IC50) at HSV-2 passage 2 in vero cells; type: functional; summary of the method: as §1
[14] = Ralative safety was expressed as Selective index (TC50/IC50) at HSV-2 passage 4 in vero cells; type: functional; summary of the method: as §1
Vero [15] = assay: Comparative Potency (IC50s) at HSV-1 passage 7 in vero cells; type: functional, cell-based; details: Chlorocebus sabaeus; summary of the method: as §2
[16] = Ralative safety was expressed as Selective index (TC50/IC50) at HSV-2 passage 1 in vero cells; type: functional; summary of the method: as §1
[17] = Ralative safety was expressed as Selective index (TC50/IC50) at HSV-2 passage 3 in vero cells; type: functional; summary of the method: as §1
Vero [18] = assay: Comparative Potency (IC50s) at HSV-2 passage 4 in vero cells; type: functional, cell-based; details: Chlorocebus sabaeus; summary of the method: as §2
[19] = Ralative safety was expressed as Selective index (TC50/IC50) at HSV-1 passage 3 in vero cells; type: functional; summary of the method: as §1
[20] = Ralative safety was expressed as Selective index (TC50/IC50) at HSV-1 passage 7 in vero cells; type: functional; summary of the method: as §1
[21] = Ralative safety was expressed as Selective index (TC50/IC50) at HSV-1 passage 10 in vero cells; type: functional; summary of the method: as §1
[22] = Ralative safety was expressed as Selective index (TC50/IC50) at HSV-1 passage 2 in vero cells; type: functional; summary of the method: as §1
Vero [23] = assay: Comparative Potency (IC50s) at HSV-1 passage 3 in vero cells; type: functional, cell-based; details: Chlorocebus sabaeus; summary of the method: as §2
[24] = Ralative safety was expressed as Selective index (TC50/IC50) at HSV-1 passage 5 in vero cells; type: functional; summary of the method: as §1
Vero [25] = assay: Comparative Potency (IC50s) at HSV-1 passage 9 in vero cells; type: functional, cell-based; details: Chlorocebus sabaeus; summary of the method: as §2
Vero [26] = assay: Comparative Potency (IC50s) at HSV-1 passage 5 in vero cells; type: functional, cell-based; details: Chlorocebus sabaeus; summary of the method: as §2
[27] = Relative safety was expressed as Selective index (TC50/IC50) at HSV-1 passage 7 in vero cells; type: functional; summary of the method: as §1
[28] = Relative safety was expressed as Selective index (TC50/IC50) at HSV-1 passage 1 in vero cells; type: functional; summary of the method: as §1
Mus musculus [29] = assay: Percent Change in body weight of 5 mice when intraperitoneally administered daily once for 1 day at dose 300 mg/kg; type: functional; details: route intraperitoneal
[30] = Relative safety was expressed as Selective index (TC50/IC50) at HSV-2 passage 2 in vero cells; type: functional; summary of the method: as §1
[31] = Mortality in 5 mice when intraperitoneally administered daily once for 7 days at dose 25 mg/kg; type: ADME, organism-based; design: dose 25 mg/kg, route intraperitoneal; details: mouse, in vivo, ip, 168 h
[32] = Relative safety was expressed as Selective index (TC50/IC50) at HSV-2 passage 1 in vero cells; type: functional; summary of the method: as §1
[33] = Mortality in 5 mice when intraperitoneally administered daily once for 7 days at dose 100 mg/kg; type: ADME, organism-based; design: dose 100 mg/kg, route intraperitoneal; details: mouse, in vivo, ip, 168 h
Vero [34] = assay: Comparative Potency (IC50s) at HSV-1 passage 10 in vero cells; type: functional, cell-based, Chlorocebus sabaeus; summary of the method: as §2
[35] = Relative safety was expressed as Selective index (TC50/IC50) at HSV-1 passage 9 in vero cells; type: functional; summary of the method: as §1
[36] = Relative safety was expressed as Selective index (TC50/IC50) at HSV-1 passage 4 in vero cells; type: functional; summary of the method: as §1
Mus musculus [37] = assay: Percent Change in body weight of 5 mice when intraperitoneally administered daily once for 7 days at dose 50 mg/kg; type: functional; details: route intraperitoneal
[38] = Relative safety was expressed as Selective index (TC50/IC50) at HSV-1 passage 3 in vero cells; type: functional; summary of the method: as §1
[39] = Mortality in 5 mice when intraperitoneally administered daily twice for 5 days at dose 50 mg/kg; type: ADME, organism-based; design: dose 50 mg/kg, route intraperitoneal; details: mouse, in vivo, ip, 120 h
[40] = Relative safety was expressed as Selective index (TC50/IC50) at HSV-1 passage 2 in vero cells; type: functional; summary of the method: as §1
[41] = Relative safety was expressed as Selective index (TC50/IC50) at HSV-1 passage 5 in vero cells; type: functional; summary of the method: as §1
[42] = Relative safety was expressed as Selective index (TC50/IC50) at HSV-1 passage 10 in vero cells; type: functional; summary of the method: as §1
[43] = Relative safety was expressed as Selective index (TC50/IC50) at HSV-1 passage 6 in vero cells; type: functional; summary of the method: as §1
[44] = Relative safety was expressed as Selective index (TC50/IC50) at HSV-1 passage 8 in vero cells; type: functional; summary of the method: as §1
[45] = Relative safety was expressed as Selective index (TC50/IC50) at HSV-2 passage 3 in vero cells; type: functional; summary of the method: as §1
[46] = Mortality in 5 mice when intraperitoneally administered daily once for 7 days at dose 50 mg/kg; type: ADME, organism-based; design: dose 50 mg/kg, route intraperitoneal; details: mouse, in vivo, ip, 168 h
[47] = Relative safety was expressed as Selective index (TC50/IC50) at HSV-2 passage 4 in vero cells; type: functional; summary of the method: as §1

SMILES: Nc1nc2c(ncn2COCCO)c(=O)[nH]1 [ACYCLOVIR]
- Selectivity index [1]: 23
- Selectivity index [2]: 589
- IC50 (Vero [3]): 444 µM
- IC50 (Vero [4]): 131 µM
- IC50 (Vero [5]): 37.8 µM
- IC50 (Vero [6]): > 44.4 µM
- Selectivity index [7]: 11
- Selectivity index [8]: 32
- Selectivity index [9]: 34
- IC50 (Vero [10]): 6.66 µM
- IC50 (Vero [11]): 138 µM
- IC50 (Vero [12]): 62.8 µM
- Selectivity index [13]: 100
- Selectivity index [14]: 50
- IC50 (Vero [15]): 190 µM
- Selectivity index [16]: 667
- Selectivity index [17]: 70
- IC50 (Vero [18]): > 88.8 µM
- Selectivity index [19]: 50
- Selectivity index [20]: 23
- Selectivity index [21]: 10
- Selectivity index [22]: 117
- IC50 (Vero [23]): > 88.8 µM
- Selectivity index [24]: 40
- IC50 (Vero [25]): 379 µM
- IC50 (Vero [26]): 111 µM

SMILES: COc1ccc(C[C@@H](C)[C@@H](C)Cc2ccc(OC)c(OC)c2)cc1OC [TERAMEPROCOL]
- IC50 (Vero [3]): 9.91 µM
- Selectivity index [27]: 22.9
- IC50 (Vero [4]): 6.98 µM
- Selectivity index [28]: 13.7
- Change (Mus musculus [29]): -2.66%
- IC50 (Vero [5]): 4.4 µM
- Selectivity index [30]: 14.4
- Mortality [31]: 0
- IC50 (Vero [6]): 11.1 µM
- IC50 (Vero [10]): 4.18 µM
- IC50 (Vero [11]): 5.97 µM
- Selectivity index [32]: 38.3
- Mortality [33]: 0
- IC50 (Vero [34]): 11.7 µM and 4.47 µM
- Selectivity index [35]: 18.1
- IC50 (Vero [12]): 11.1 µM
- Selectivity index [36]: 26.8
- Change (Mus musculus [37]): -2.8%
- Selectivity index [38]: 19.4
- IC50 (Vero [15]): 6.98 µM
- Mortality [39]: 1
- IC50 (Vero [18]): 11.1 µM
- IC50 (Vero [23]): 8.24 µM
- Selectivity index [40]: 36.4
- Selectivity index [41]: 24.7
- Selectivity index [42]: 33.5
- Selectivity index [43]: 22.9
- Selectivity index [44]: 16.1
- IC50 (Vero [25]): 8.82 µM
- Selectivity index [45]: 14.4
- IC50 (Vero [26]): 6.48 µM
- Mortality [46]: 0
- Selectivity index [47]: 14.4
